# An excerpt weighted towards active compounds, which were near 2.6% of everything screened.
# SENP8 block-1: inhibitors of human SENP8 protease | Q96LD8 | purified SENP8, Z-RLRGG-aminoluciferin cleavage, luminescence | inhibition, % at 10 µM | actives 1.2% (n = 330,000) | AID 2540; in the data active means inhibition above about 50%
# Target sequence (Q96LD8 whole entry, looked up): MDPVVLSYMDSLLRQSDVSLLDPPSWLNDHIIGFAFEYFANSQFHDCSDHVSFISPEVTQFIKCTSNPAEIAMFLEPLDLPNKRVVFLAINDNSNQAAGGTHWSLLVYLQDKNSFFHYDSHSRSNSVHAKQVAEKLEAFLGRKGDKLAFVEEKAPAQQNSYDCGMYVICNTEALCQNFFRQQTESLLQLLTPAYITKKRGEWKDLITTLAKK
# Platelet DG rel: modulates dense granule release in human platelets | actives 0.22% (n = 300,000) | AID 1663 | inhibition, %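 (compounds screened at 7.5 µM in platelet-rich plasma)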 | human platelet-rich plasma, SFLLRN dense granule ATP release, luminescence;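 active means mean replicate score, as percent of positive control, at or above 50; inconclusive means mean below 50 but at least one replicate at or above 50; inactive means mean and every replicate below 50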
# SENP6 inh: inhibitors of human SENP6 protease; Q9GZR1; Recombinant SENP6 catalytic domain, aminoluciferin luminescence; inhibition, % at 10 µM; actives 1.8% (n = 330,000); AID 2599;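 active means inhibition above about 50% at the single tested dose, limit read from the data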
# SENP7 block: blocks the human protease SENP7. Q9BQF6. recombinant SENP7, Z-RLRGG-aminoluciferin luminescence, 40 min. inhibition, % at 5 µM. actives 1.5% (n = 330,000);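 active means inhibition above about 50% at the single test dose, limit read from the data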
# SENP1 FRET inh: blocks the human SENP1 SUMO protease catalytic domain; Q9P0U3; recombinant SENP1 catalytic domain, CyPet-SUMO1-YPet FRET cleavage; inhibition, % at 10 µM; actives 0.21% (n = 360,000);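 active means inhibition at least 30% at 10 µM, raw YFP signal under a set limit, fluorescence ratio 0.5 to 1.5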
# Target sequence (Q9P0U3 419-644 limits assumed): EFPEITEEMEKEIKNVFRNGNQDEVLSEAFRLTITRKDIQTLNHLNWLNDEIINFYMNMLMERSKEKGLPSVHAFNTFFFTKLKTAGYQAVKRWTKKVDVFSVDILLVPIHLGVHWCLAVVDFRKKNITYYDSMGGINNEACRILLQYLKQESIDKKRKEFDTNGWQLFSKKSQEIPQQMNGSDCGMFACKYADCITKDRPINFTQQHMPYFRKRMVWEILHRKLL
#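 Material – human SENP1 catalytic domain · Input – SENP1 enzyme, 20 pM final · Compound dosing – single concentration of 10 µM compound, 0.5% DMSO final · Timing – enzyme reaction for 50 min at room temperature, dark · Measured by – FRET fluorescence in CFP and YFP emission channels · Control set – no-enzyme wells low, DMSO-plus-enzyme wells high control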
# SENP8 block-2: inhibitors of human SENP8 protease; Q96LD8; recombinant SENP8, Nedd8 substrate fluorescence; inhibition, % at 20 µM; actives 0.64% (n = 360,000); in the data active means inhibition mostly above about 40%, no sharp cut-off; inactive means mostly below about 27%
# SENP8 conf: confirmation of human SENP8 protease inhibitors | shares compounds with SENP8 block-2 | purified SENP8, Nedd8-AMC/pro-Nedd8 cleavage fluorescence, 30 min | inhibition, % at 25 µM | actives 15% (n = 1,400); in the data active means inhibition mostly above about 39%, no sharp cut-off; inactive means mostly below about 34%
# Numbers stand for hits; – = inactive; ? = inconclusive; · = no result shown.
SMILES,SENP8 block-1,Platelet DG rel,SENP6 inh,SENP7 block,SENP1 FRET inh,SENP8 block-2,SENP8 conf
O=[N+]([O-])c1c(Nc2ccc(O)cc2)cc(N2CCOCC2)c2nonc12,–,–,–,–,–,49.3,–
CNc1nc(Oc2ccc(=O)n(C)n2)nc(N2CCOCC2)n1,–,–,–,–,–,43.9,–
CC1=NN(C(N)=S)C(=O)C1N=Nc1ccccc1O (stereo not given),–,–,–,–,–,–,·
O=C(c1cccc2ccccc12)N1CCN(c2ccc([N+](=O)[O-])c(NCc3ccco3)c2)CC1,–,–,–,–,–,42.4,–
CCc1nc2ccccc2c(C(=O)OCC(=O)C(C)(C)C)c1C,–,–,–,–,–,–,·
COC(=O)c1[nH]cnc1C(=O)c1ccccc1,–,–,–,–,–,54.0,–
CN=Cc1sc2ccccc2c1O,–,–,–,–,–,–,·
O=C(O)CCN1C(=O)/C(=C\c2ccc(OCc3ccccc3)c(OCc3ccccc3)c2)SC1=S,–,–,–,–,–,–,·
CC(=O)NS(=O)(=O)c1ccc(Nc2ccc([N+](=O)[O-])c3nonc23)cc1,–,–,–,–,–,24.3,–
O=C(OCCN1CCOCC1)c1ccc(Cl)cc1Cl,–,–,–,–,–,–,·
CCc1ccc(OCC(=O)NNC(=O)Cc2c(F)cccc2Cl)cc1,–,–,–,–,–,–,·
O=[N+]([O-])c1ccc(C2=Nc3cc(Cl)ccc3OC2)cc1,–,–,–,–,–,–,·
C=CCc1ccc(OC(=O)c2ccccc2)c(OC)c1,–,–,–,–,–,48.0,–
Cc1ccc(Nc2cc(C)c(O)c(C)c2)cc1,–,–,–,–,–,47.5,66.5
COc1ccc(Cl)cc1Nc1nc(N)c2ccccc2n1,–,–,–,–,–,–,·
CCCCc1c(C)c(C#N)c2[nH]c3ccccc3n2c1=O,–,–,–,–,–,–,·
O=C(CS(=O)(=O)c1ccccc1)Nc1ncc([N+](=O)[O-])s1,–,–,–,–,–,–,·
COc1ccc(-n2c(C)nn(C)c2=O)cc1,–,–,–,–,–,–,·
N#CC(C#N)=c1ccc2c(c1)N1C3=C(CCCC3)CC3CCCCC31N=2 (stereo not given),–,–,–,–,–,42.8,–
OC(C#Cc1ccccn1)c1cccs1 (stereo not given),–,–,–,–,–,–,·
CCc1nc2ccccc2c(C(=O)OCCN2C(=O)c3ccccc3C2=O)c1C,–,–,–,–,–,42.3,–
O=[N+]([O-])c1ccccc1C=NNc1ccccc1,·,·,·,·,–,–,·
CCCCCC(=O)N1CC2(CC(c3cccc(NC(=O)[C@@H]4CCC(=O)N4)c3)=NO2)C[C@@H]1C(N)=O (stereo not given in full),–,–,–,–,–,–,·
C[n+]1cccc2cccc([O-])c21,·,·,·,·,–,96,58
CC1=CC(=C(C#N)c2nc3ccccc3s2)C=C(C)N1Cc1ccco1,–,–,–,–,–,58.9,–
SMILES,SENP8 block-1,Platelet DG rel,SENP6 inh,SENP7 block,SENP1 FRET inh,SENP8 block-2,SENP8 conf
O=C1/C(=C/c2ccccc2)SC(=S)N1CC(=O)N1CCCCC1c1cccnc1 (stereo not given),–,–,–,–,–,–,·
CC1=NN(c2ccc(C)cc2C)C(=O)C1C(c1ccccc1O)C1C(=O)N(c2ccc(C)cc2C)N=C1C (stereo not given),–,–,–,–,–,58,57
O=C(CNC1CCN(Cc2ccccc2)CC1)Nc1ccc(S(=O)(=O)N2CCCCC2)cc1,–,–,–,–,–,43,–
OCCN1CCN(C(=S)c2ccc(Cl)c(Cl)c2)CC1,–,–,–,–,–,42.2,34.1
O=[N+]([O-])c1ccc(N2CCN(Cc3ccccc3)CC2)c2c1no[n+]2[O-],·,·,·,·,36.3,42.0,83.5
CC1CC1C(=O)N1CCN(S(=O)(=O)c2cccc(F)c2)CC1 (stereo not given),–,–,–,–,–,–,·
CN(C)c1ccc(NC(=S)NC(=O)/C=C/c2ccc(Cl)cc2)cc1,–,–,–,–,–,41.2,–
O=C(CCl)Nc1cccc(S(=O)(=O)NC2=NCCC2)c1,–,–,–,–,–,45.7,–
O=C(c1cc([N+](=O)[O-])cc([N+](=O)[O-])c1)N1CCN(Cc2ccc3c(c2)OCO3)CC1,–,–,–,–,–,50.0,–
CCOC(=O)N1CCN(S(=O)(=O)c2c(C)nn(C)c2C)CC1,–,–,–,–,–,–,·
Cc1ccc(OC(C)C(=O)N(Cc2cccs2)C2CCS(=O)(=O)C2)cc1C (stereo not given),–,–,–,–,–,41.0,–
CC1CC(=O)N(c2ccc(NCCc3ccc(O)cc3)c([N+](=O)[O-])c2)C1=O (stereo not given),–,–,–,–,–,42.4,–
CC(C(=O)O)n1nnc2ccccc21 (stereo not given),–,–,–,–,–,–,·
S=C(Nc1ccc2c(c1)OCO2)Nc1ccc2c(c1)OCO2,–,–,–,–,–,52.8,–
CC1=NN(c2ccccc2)C(=O)C1N=Nc1ccc(C)cc1 (stereo not given),–,–,–,–,·,·,·
O=C(C1=C(c2ccccc2)C(=O)c2ccccc2C1=O)c1ccccc1,·,–,·,·,–,–,·
CC1=NN(c2ccc(C)c(C)c2)C(=O)C1C(c1cccc(O)c1)C1C(=O)N(c2ccc(C)c(C)c2)N=C1C (stereo not given),–,–,–,–,–,80.9,51.9
CC(=O)c1cccc(NC(=O)N2CCCC2C(=O)Nc2cccc(C)c2)c1 (stereo not given),–,–,–,–,–,42,–
COc1c(O)cc(O)c2c(=O)cc(-c3ccccc3)oc12,–,·,–,–,–,68.9,–
COc1ccc(NS(=O)(=O)NC(=O)c2c(C)n(C)c3ccccc23)cc1,–,–,–,–,–,39.1,–
Cc1ccc(Cl)cc1NC(=O)CC1NC2CCCCC2NC1=O (stereo not given),–,–,–,–,–,–,·
O=C1Nc2ccc(Br)cc2C12NNc1ccccc1O2 (stereo not given),–,–,–,–,–,43.3,–
CCCCOC(=O)C1=C(C)NC2(O)c3ccccc3C(=O)C12O (stereo not given),–,–,–,–,–,46.5,65.0
CCOc1ccccc1N1CCN(CC(=O)N(C2CCCC2)C2CCS(=O)(=O)C2)CC1 (stereo not given),–,·,–,–,–,–,·
C/C(=C\C(=O)c1ccccc1)Nc1ccc2c(c1)OCO2,–,–,–,–,–,66.9,–
CCOc1ccc(N2C(=O)CC(n3nc(C)cc3C)C2=O)cc1 (stereo not given),–,–,–,–,–,45,–

# Screening results deposited in PubChem BioAssay by several laboratories.
